Series [1] addresses 5-hydroxytryptamine receptor 7 (Homo sapiens, UniProt P34969). Briefly: Displacement of [3H]-5-CT from human 5-HT7B receptor expressed in HEK293 cells incubated for 1 hr. The class given is cell-based. In short, it runs like this: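 Membranes from HEK293 cells stably expressing human 5-HT7b receptor, with [3H]-5-CT (39.2 Ci/mmol). Buffer: 50 mM Tris-HCl, 4 mM MgCl2, pargyline, 0.1% ascorbate. Incubation 1 h at 37 °C, then rapid filtration and counting of filter radioactivity. Non-specific binding defined with 5-HT. Triplicates at 7–8 concentrations (10^-11 to 10^-4 M). Ki by Cheng–Prusoff.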
On the technique in general: Loss of bound radioactivity is the signal in a displacement assay; it reports binding, not function.

Series [2] deals with 5-hydroxytryptamine receptor 2A (Homo sapiens, UniProt P28223). The series can be described thus: Displacement of [3H]-ketanserin from human 5-HT2A receptor expressed in HEK293 cells incubated for 1 hr. The class given is cell-based. In short, it runs like this: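 Membranes from HEK293 cells stably expressing human 5-HT2A receptor, with [3H]-ketanserin (66.9 Ci/mmol). Incubation 1 h at 37 °C, then rapid filtration and counting. Triplicates at 7–8 concentrations (10^-11 to 10^-4 M). Ki by Cheng–Prusoff; means of at least three experiments.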
Chain of 5-hydroxytryptamine receptor 2A (P28223 whole entry): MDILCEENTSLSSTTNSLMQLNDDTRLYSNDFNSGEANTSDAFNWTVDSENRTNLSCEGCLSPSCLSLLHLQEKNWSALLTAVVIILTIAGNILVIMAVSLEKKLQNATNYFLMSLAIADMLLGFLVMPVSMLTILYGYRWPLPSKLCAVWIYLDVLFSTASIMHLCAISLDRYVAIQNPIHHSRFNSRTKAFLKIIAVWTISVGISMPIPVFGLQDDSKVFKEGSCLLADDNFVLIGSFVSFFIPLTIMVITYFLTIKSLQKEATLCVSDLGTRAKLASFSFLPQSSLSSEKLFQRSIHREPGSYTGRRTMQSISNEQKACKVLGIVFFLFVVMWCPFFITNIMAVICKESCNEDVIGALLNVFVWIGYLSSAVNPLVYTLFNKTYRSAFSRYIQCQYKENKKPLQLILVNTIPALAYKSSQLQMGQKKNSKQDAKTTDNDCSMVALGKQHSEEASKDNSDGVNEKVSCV

The target of the next series is D(2) dopamine receptor (Homo sapiens, UniProt P14416). The series can be described thus: Displacement of [3H]-Raclopride from human dopamine D2L receptor expressed in HEK293 cells incubated for 1 hr. The class given is cell-based. An outline of the steps:
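Membranes from HEK293 cells stably expressing human D2L receptor, with [3H]-raclopride (74.4 Ci/mmol). Buffer: Tris-HCl, EDTA, MgCl2, 120 mM NaCl, 5 mM KCl, 1.5 mM CaCl2, ascorbate. Incubation 1 h at 37 °C, then filtration. Non-specific binding defined with (+)butaclamol. Triplicates at 7–8 concentrations (10^-11 to 10^-4 M). Ki by Cheng–Prusoff.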

The target of series [3] is T1, 5-hydroxytryptamine receptor 1A (Homo sapiens, UniProt P08908).
T1 sequence (P08908 whole entry): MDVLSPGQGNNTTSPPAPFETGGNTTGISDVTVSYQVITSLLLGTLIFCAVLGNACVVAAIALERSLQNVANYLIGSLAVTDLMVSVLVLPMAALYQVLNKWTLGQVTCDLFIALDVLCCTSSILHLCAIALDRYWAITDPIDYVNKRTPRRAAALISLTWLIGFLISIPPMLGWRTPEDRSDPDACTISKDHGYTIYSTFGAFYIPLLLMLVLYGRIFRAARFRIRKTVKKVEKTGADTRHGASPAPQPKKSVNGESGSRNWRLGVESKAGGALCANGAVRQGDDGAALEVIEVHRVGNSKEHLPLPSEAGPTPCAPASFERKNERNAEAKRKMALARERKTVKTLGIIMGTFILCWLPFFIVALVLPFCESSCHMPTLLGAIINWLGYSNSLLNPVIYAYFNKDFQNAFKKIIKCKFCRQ
The series can be described thus: Displacement of [3H]-8-OH-DPAT from human 5-HT1A receptor expressed in HEK293 cells incubated for 1 hr. The class given is cell-based. In short, it runs like this:
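Membranes from HEK293 cells stably expressing human 5-HT1A receptor, with [3H]-8-OH-DPAT (187 Ci/mmol). Buffer: 50 mM Tris-HCl, 0.1 mM EDTA, 4 mM MgCl2, pargyline, 0.1% ascorbate. Incubation 1 h at room temperature, then filtration. Non-specific binding defined with 5-HT. Triplicates at 7–8 concentrations. Ki by Cheng–Prusoff.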

The subject of series [4] is Mus musculus. The series can be described thus: Toxicity in Swiss albino mouse assessed as effect on spontaneous locomotor activity at 1.25 mg/kg, ip dosed 30 mins before test measured after 2 to 6 mins. The class given is organism-based. The note with it: in vivo. An outline of the steps: (§1)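 Swiss albino mice given reference drug ip 30 min before testing (citalopram in water; SB-269970 suspended in 1% aqueous Tween 80). Ambulation counted from 2 to 6 min in individual cages by activity monitor.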

Series [5] concerns Mus musculus. The series can be described thus: Antidepressant-like activity in Swiss albino mouse assessed as reduction in immobility time at 1.25 mg/kg, ip dosed 30 mins before test measured after 6 mins by forced swim test. Format: functional, organism-based. In short, it runs like this:
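Male Swiss albino mice (22–26 g), 7–12/group, used once; drug in distilled water, given ip 30 min before test. Observer blind to treatment. Mice swam 6 min in a glass cylinder (25 cm high, 10 cm diameter) holding 10 cm of water at 23–25 °C. Immobility (floating, only small head-keeping movements) was timed over the last 4 min. One-way ANOVA, then Bonferroni vs vehicle.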

Series [6] can be described thus: Intrinsic clearance in mouse liver microsomes at 20 uM at pH 7.4 incubated for 15 mins by UPLC/MS analysis in presence of NADPH. The class given is ADME. The note with it: read-out: CLH. On the technique in general: Liver microsomes are a subcellular fraction often used to study metabolism.
Series [7] in a line: Half life in mouse liver microsomes at 20 uM at pH 7.4 incubated for 15 mins by UPLC/MS analysis in presence of NADPH. Format: ADME. In short, it runs like this: (§2)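 Compound (20 µM) incubated with mouse liver microsomes (0.2 mg/ml) in 100 mM potassium phosphate, pH 7.4, 37 °C. Reaction started with NADPH-regenerating system; blank without NADPH run in parallel. Sampling at 5, 15, 30 and 60 min (some to 120 min), in duplicate. Levallorphan internal standard; UPLC/MS quantitation. t1/2 from ln % remaining vs time.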

Series [8] can be described thus: Metabolic stability in mouse liver microsomes assessed as retention time of compound at 20 uM at pH 7.4 incubated for 15 mins by UPLC/MS analysis in presence of NADPH. The note with it: pH 7.4, 0.25 h. Format: ADME. In short, it runs like this: as §2
Series [9] can be described thus: Drug metabolism in mouse liver microsomes assessed as retention time of hydroxylated metabolite at 20 uM at pH 7.4 incubated for 15 mins by UPLC/MS analysis in presence of NADPH. The class given is ADME. As to conditions: pH 7.4, 0.25 h. In short, it runs like this:
as §2

Series [10] can be described thus: Drug metabolism in mouse liver microsomes assessed as retention time of N-dealkylated metabolite at 20 uM at pH 7.4 incubated for 15 mins by UPLC/MS analysis in presence of NADPH. As to conditions: pH 7.4, 0.25 h. Format: ADME. An outline of the steps:
as §2

In series [11] the test system is Mus musculus. The series can be described thus: Toxicity in Swiss albino mouse assessed as effect on spontaneous locomotor activity at 10 mg/kg, ip dosed 30 mins before test measured after 2 to 6 mins. Format: organism-based. As to conditions: in vivo. An outline of the steps:
as §1

Series [12] concerns Mus musculus. The series can be described thus: Antidepressant-like activity in Swiss albino mouse assessed as reduction in immobility time at 10 mg/kg, ip dosed 30 mins before test measured after 6 mins by forced swim test. The class given is functional, organism-based. An outline of the steps:
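Male Swiss albino mice (22–26 g), 7–12/group, used once; drug suspended in 1% aqueous Tween 80 just before use, given ip 30 min before test. Blind observer. 6-min swim in a glass cylinder (25 × 10 cm) with 10 cm of water at 23–25 °C. Immobility timed over the final 4 min. Data as mean ± SEM; one-way ANOVA, then Bonferroni vs vehicle.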

The values below come from ChEMBL document CHEMBL3745654, “N-Alkylated arylsulfonamides of (aryloxy)ethyl piperidines: 5-HT(7) receptor selectivity versus multireceptor profile” (Bioorg Med Chem, 2016).

The source made the active and inactive calls. No cut-off for these calls is given here.

Chain of D(2) dopamine receptor (P14416 whole entry): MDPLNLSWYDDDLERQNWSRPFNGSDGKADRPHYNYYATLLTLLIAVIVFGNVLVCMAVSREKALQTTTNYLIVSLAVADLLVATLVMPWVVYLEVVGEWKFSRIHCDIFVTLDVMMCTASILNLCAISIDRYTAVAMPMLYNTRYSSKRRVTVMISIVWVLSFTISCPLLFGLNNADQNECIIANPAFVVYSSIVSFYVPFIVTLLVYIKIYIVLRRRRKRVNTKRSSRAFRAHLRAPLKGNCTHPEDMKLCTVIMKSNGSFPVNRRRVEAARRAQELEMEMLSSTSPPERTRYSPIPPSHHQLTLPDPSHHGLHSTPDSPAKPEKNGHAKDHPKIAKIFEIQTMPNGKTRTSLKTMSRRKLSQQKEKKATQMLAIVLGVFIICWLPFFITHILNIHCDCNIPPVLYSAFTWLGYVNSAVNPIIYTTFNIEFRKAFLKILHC
Chain of 5-hydroxytryptamine receptor 7 (P34969 whole entry): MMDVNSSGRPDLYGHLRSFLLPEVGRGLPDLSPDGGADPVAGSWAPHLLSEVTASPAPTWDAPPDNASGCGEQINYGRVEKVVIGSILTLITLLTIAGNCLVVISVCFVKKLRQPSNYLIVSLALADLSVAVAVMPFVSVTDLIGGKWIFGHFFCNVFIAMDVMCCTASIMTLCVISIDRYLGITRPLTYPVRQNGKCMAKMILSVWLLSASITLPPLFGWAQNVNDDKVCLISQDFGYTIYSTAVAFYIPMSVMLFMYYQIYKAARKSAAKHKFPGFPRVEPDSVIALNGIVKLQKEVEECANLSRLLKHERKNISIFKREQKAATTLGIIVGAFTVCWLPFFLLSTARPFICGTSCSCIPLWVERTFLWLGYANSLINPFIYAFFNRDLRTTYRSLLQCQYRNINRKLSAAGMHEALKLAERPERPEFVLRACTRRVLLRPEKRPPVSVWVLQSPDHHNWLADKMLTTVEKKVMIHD

The Ki is a measure of affinity in units of concentration, obtained from inhibition or displacement. A low value points to tighter binding. As to `CN(C1CCN(CCOc2ccccc2C(C)(C)C)CC1)S(=O)(=O)c1ccc(F)cc1`, the Ki in series [1] worked out at 58 nM; in [2], 1070 nM; at D(2) dopamine receptor, 324 nM; in series [3], 9050 nM.

Consider `CN(C1CCN(CCOc2ccccc2-c2ccccc2)CC1)S(=O)(=O)c1ccccc1`, for which the inhibition constant (Ki) turned out to be 100 nM in series [1], 42 nM in series [2], 52 nM at D(2) dopamine receptor and 62 nM in series [3].

Consider `CC(C)c1ccccc1OCCN1CCC(N(C)S(=O)(=O)c2ccc(F)cc2)CC1`, for which the inhibition constant (Ki) in [1] was 13 nM; in series [2] it was 382 nM; at D(2) dopamine receptor, 50 nM; in series [3] it was 180 nM.

Consider `CC(C)c1ccccc1OCCN1CCC(N(C)S(=O)(=O)c2cccc(F)c2)CC1`, for which the inhibition constant Ki in series [1] is 18 nM; in series [2], 230 nM; at D(2) dopamine receptor, 45 nM; in series [3] it was 190 nM.

With `O=S(=O)(c1ccc(F)cc1)N(CC1CC1)C1CCN(CCOc2ccccc2-c2ccccc2)CC1`, the Ki in series [1] stood at 18 nM; in series [2], 70 nM; at D(2) dopamine receptor it was 37 nM; in series [3] it was 342 nM.

Turning to `CC(C)c1ccccc1OCCN1CCC(N(C)S(=O)(=O)c2cnn(C)c2)CC1`, the Ki in series [1] was determined as 10 nM; in series [2], 121 nM; on D(2) dopamine receptor, 46 nM; in series [3], 346 nM.

In the case of `CN(C)CCCC1(c2ccc(F)cc2)OCc2cc(C#N)ccc21` (stereo not drawn) [CITALOPRAM], in the series with Mus musculus [4], the Activity result is listed as “Non-toxic”. For the same compound, the result in the series on Mus musculus [5] was Active.

For the compound `CN(C1CCN(CCOc2ccccc2-c2ccccc2)CC1)S(=O)(=O)c1ccc(F)cc1`, the inhibitory constant (Ki) came to 5 nM in series [1], 69 nM in series [2], 54 nM at D(2) dopamine receptor and 30 nM in [3].

`CN(C1CCN(CCOc2ccccc2C(C)(C)C)CC1)S(=O)(=O)c1ccccc1`: the inhibition constant (Ki) in [1] was 70 nM; in series [2] it was 1250 nM; at D(2) dopamine receptor, 360 nM; in series [3], 2350 nM.

The term half-life denotes how long it takes for the measured level to halve. Regarding `Cn1cc(S(=O)(=O)NC2CCN(CCOc3ccccc3C(C)(C)C)CC2)cn1`, the microsomal CLint at 20 µM in series [6] is over 200 µL/min/mg. The half-life at 20 µM in [7] was under 20 min. The values for the Retention_time in series [8] and in series [9] were 4.72 min and 3.62 min, respectively.

As for `Cn1cc(S(=O)(=O)NC2CCN(CCOc3ccccc3-c3ccccc3)CC2)cn1`, in [6], the microsomal CLint at 20 µM was over 200 µL/min/mg. Also, the half-life at 20 µM in [7] was under 20 min. In addition, the Retention_time is 4.45 min in series [8] and 3.85 min in series [10].

Turning to `CN(C1CCN(CCOc2ccccc2C(C)(C)C)CC1)S(=O)(=O)c1cccc(F)c1`, the Ki is 68 nM in [1], 1930 nM in series [2], 290 nM at D(2) dopamine receptor and 4510 nM in [3].

Take `CC(C)(C)c1ccccc1OCCN1CCC(N(CC2CC2)S(=O)(=O)c2ccc(F)cc2)CC1`: the Ki in series [1] came out at 53 nM; in series [2] it was 1330 nM; at D(2) dopamine receptor, 160 nM; in series [3], 14000 nM.

With `CC(C)c1ccccc1OCCN1CCC(N(C)S(=O)(=O)c2ccccc2)CC1`, the inhibitory constant (Ki) in series [1] came out at 9 nM; in series [2], 264 nM; at D(2) dopamine receptor, 60 nM; in series [3], 140 nM.

Turning to `CC(C)c1ccccc1OCCN1CCC(N(CC2CC2)S(=O)(=O)c2ccc(F)cc2)CC1`, the Ki in series [1] came to 28 nM; in series [2], 413 nM; at D(2) dopamine receptor it was 20 nM; in series [3] it was 249 nM.

For the compound `CC(C)c1ccccc1OCCN1CCC(N(CC2CC2)S(=O)(=O)c2cccc(F)c2)CC1`, the Ki in series [1] came to 56 nM; in series [2], 429 nM; at D(2) dopamine receptor, 15 nM; in [3], 158 nM.

For the compound `CC(C)c1ccccc1OCCN1CCC(N(CC2CC2)S(=O)(=O)c2cnn(C)c2)CC1`, the Ki in series [1] was determined as 56 nM; in [2] it was 378 nM; on D(2) dopamine receptor, 18 nM; in series [3], 214 nM.

Take `CC1CCN(CC[C@H]2CCCN2S(=O)(=O)c2cccc(O)c2)CC1`: the Activity entry in the series with Mus musculus [11] is “Non-toxic”. Besides, the result with Mus musculus [12] was Active.
